Measured values: ChEMBL document CHEMBL1126768, “A mechanism-based inactivation study of neutral endopeptidase 24.11” (J Med Chem, 1993)

Columns and labels:
[1] = substrate: N#CCC(=O)NC(Cc1ccccc1)C(=O)NC(Cc1ccccc1)C(=O)O; test: Michaelis-Menten constant determined for Angiotensin I converting enzyme
[2] = substrate: N#CCC(=O)NC(Cc1ccccc1)C(=O)NC(Cc1ccccc1)C(=O)O; test: Michaelis-Menten constant determined for Neutral endopeptidase (NEP)
Procedure, shortened: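 Recombinant human NEP from CHO cells (>99% pure), 0.5 μM in 50 mM HEPES pH 7.4 with 10% p-dioxane, incubated at 25 °C with inactivator at 0.5–7.5 μM final. Aliquots diluted 1:100 into DAGNPG assay solution (50 mM Tris pH 7.4, 37 °C), fluorescence read at ex 342/em 562 nm. Pseudo-first-order kobs plotted double-reciprocally against inactivator concentration to give kinact and Km.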

[3] = substrate: N#CCC(=O)CC(Cc1ccccc1)C(=O)NC(Cc1ccccc1)C(=O)O

B1: Angiotensin-converting enzyme (Rattus norvegicus), P47820 (protein)
chain: MGAASGQRGRWPLSPPLLMLSLLLLLLLPPSPAPALDPGLQPGNFSADEAGAQLFADSYNSSAEVVMFQSTAASWAHDTNITEENARLQEEAALINQEFAEVWGKKAKELYESIWQNFTDQKLRRIIGSVQTLGPANLPLTQRLQYNSLLSNMSRIYSTGKVCFPNKTATCWSLDPELTNILASSRNYAKVLFAWEGWHDAVGIPLRPLYQDFTALSNEAYRQDGFSDTGAYWRSWYESPSFEESLEHLYHQVEPLYLNLHAFVRRALHRRYGDKYINLRGPIPAHLLGDMWAQSWENIYDMVVPFPDKPNLDVTSTMVQKGWNATHMFRVAEEFFTSLGLSPMPPEFWAESMLEKPADGREVVCHASAWDFYNRKDFRIKQCTRVTMDQLSTVHHEMGHVQYYLQYKDLHVSLRRGANPGFHEAIGDVLALSVSTPAHLHKIGLLDRVANDIESDINYLLKMALEKIAFLPFGYLVDQWRWGVFSGRTPPSRYNYDWWYLRTKYQGICPPVARNETHFDAGAKFHIPSVTPYIRYFVSFVLQFQFHQALCKEAGHQGPLHQCDIYQSTKAGAKLQQVLQAGCSRPWQEVLKDLVGSDALDASALMEYFQPVSQWLQEQNQRNGEVLGWPEYQWRPPLPDNYPEGIDLETDEAKANRFVEEYDRTAKVLWNEYAEANWHYNTNITIEGSKILLQKNKEVSNHTLKYGTWAKTFDVSNFQNSTIKRIIKKVQNVDRAVLPPNELEEYNQILLDMETTYSVANVCYTNGTCLSLEPDLTNIMATSRKYEELLWVWKSWRDKVGRAILPFFPKYVDFSNKIAKLNGYSDAGDSWRSSYESDDLEQDLEKLYQELQPLYLNLHAYVRRSLHRHYGSEYINLDGPIPAHLLGNMWAQTWSNIYDLVAPFPSAPSIDATEAMIKQGWTPRRIFKEADNFFTSLGLLPVPPEFWNKSMLEKPTDGREVVCHASAWDFYNGKDFRIKQCTSVNMEELVIAHHEMGHIQYFMQYKDLPVTFREGANPGFHEAIGDVLALSVSTPKHLHSLNLLSSEGSGYEHDINFLMKMALDKIAFIPFSYLIDQWRWRVFDGSITKENYNQEWWSLRLKYQGLCPPVPRSQGDFDPGSKFHVPANVPYIRYFISFIIQFQFHEALCRAAGHTGPLYKCDIYQSKEAGKLLADAMKLGYSKQWPEAMKIITGQPNMSASAIMNYFKPLTEWLVTENRRHGETLGWPEYTWTPNTARAEGSLPESSRVNFLGMYLEPQQARVGQWVLLFLGVALLVATVGLAHRLYNIHNHHSLRRPHRGPQFGSEVELRHS
- Km [1]: 10.5 mM

B2: Neprilysin (Homo sapiens), P08473 (protein)
chain: MGKSESQMDITDINTPKPKKKQRWTPLEISLSVLVLLLTIIAVTMIALYATYDDGICKSSDCIKSAARLIQNMDATTEPCTDFFKYACGGWLKRNVIPETSSRYGNFDILRDELEVVLKDVLQEPKTEDIVAVQKAKALYRSCINESAIDSRGGEPLLKLLPDIYGWPVATENWEQKYGASWTAEKAIAQLNSKYGKKVLINLFVGTDDKNSVNHVIHIDQPRLGLPSRDYYECTGIYKEACTAYVDFMISVARLIRQEERLPIDENQLALEMNKVMELEKEIANATAKPEDRNDPMLLYNKMTLAQIQNNFSLEINGKPFSWLNFTNEIMSTVNISITNEEDVVVYAPEYLTKLKPILTKYSARDLQNLMSWRFIMDLVSSLSRTYKESRNAFRKALYGTTSETATWRRCANYVNGNMENAVGRLYVEAAFAGESKHVVEDLIAQIREVFIQTLDDLTWMDAETKKRAEEKALAIKERIGYPDDIVSNDNKLNNEYLELNYKEDEYFENIIQNLKFSQSKQLKKLREKVDKDEWISGAAVVNAFYSSGRNQIVFPAGILQPPFFSAQQSNSLNYGGIGMVIGHEITHGFDDNGRNFNKDGDLVDWWTQQSASNFKEQSQCMVYQYGNFSWDLAGGQHLNGINTLGENIADNGGLGQAYRAYQNYIKKNGEEKLLPGLDLNHKQLFFLNFAQVWCGTYRPEYAVNSIKTDVHSPGNFRIIGTLQNSAEFSEAFHCRKNSYMNPEKKCRVW
- Km [2]: 2.38 mM
- Km [3]: 5.1 mM
